Legend:
[1] = biological target: T1, Alpha-2B adrenergic receptor (Rattus norvegicus, UniProt P19328); assay: In vitro binding affinity towards alpha-2B adrenergic receptor of rat neonatal lung in radioligand binding assay
T1 sequence (P19328 whole entry): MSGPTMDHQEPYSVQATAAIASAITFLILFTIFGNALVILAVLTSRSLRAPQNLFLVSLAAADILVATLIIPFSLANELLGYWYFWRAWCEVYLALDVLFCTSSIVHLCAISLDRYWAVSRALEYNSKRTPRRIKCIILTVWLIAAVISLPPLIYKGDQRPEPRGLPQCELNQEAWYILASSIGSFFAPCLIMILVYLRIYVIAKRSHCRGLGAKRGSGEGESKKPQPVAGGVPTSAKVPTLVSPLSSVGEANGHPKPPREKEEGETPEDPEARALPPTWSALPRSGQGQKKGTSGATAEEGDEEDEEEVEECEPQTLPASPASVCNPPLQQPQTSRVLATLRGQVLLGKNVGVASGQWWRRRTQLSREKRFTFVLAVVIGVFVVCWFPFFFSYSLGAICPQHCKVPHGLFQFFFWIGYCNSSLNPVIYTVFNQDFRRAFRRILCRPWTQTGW

[2] = biological target: Alpha adrenergic receptor 1A and 1B (Rattus norvegicus) (UniProt P15823+P43140); assay: Selectivity is ratio of pKi (binding affinity) of alpha-1B receptor to that of alpha-1A receptor.; assay type: protein assay
Alpha adrenergic receptor 1A and 1B (Rattus norvegicus), sequence (P43140 whole entry, looked up, one chain of several): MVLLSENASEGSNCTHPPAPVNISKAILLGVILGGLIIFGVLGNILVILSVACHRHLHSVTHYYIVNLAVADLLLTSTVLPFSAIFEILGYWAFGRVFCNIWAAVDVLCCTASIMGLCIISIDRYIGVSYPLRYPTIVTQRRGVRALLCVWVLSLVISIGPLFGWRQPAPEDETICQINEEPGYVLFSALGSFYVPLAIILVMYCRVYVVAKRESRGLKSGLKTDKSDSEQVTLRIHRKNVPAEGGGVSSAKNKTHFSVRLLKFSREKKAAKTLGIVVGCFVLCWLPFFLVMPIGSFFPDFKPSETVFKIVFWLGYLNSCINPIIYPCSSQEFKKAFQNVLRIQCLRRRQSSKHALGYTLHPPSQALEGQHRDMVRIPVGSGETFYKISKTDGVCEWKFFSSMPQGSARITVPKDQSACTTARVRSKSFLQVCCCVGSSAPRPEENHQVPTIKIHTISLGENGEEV

[3] = biological target: T2, Alpha-1B adrenergic receptor (Rattus norvegicus) (UniProt P15823); assay: Functional agonism of the compounds to constrict tissue containing the alpha-1B adrenergic receptor in rat spleen; assay type: tissue-based
T2 sequence (whole entry): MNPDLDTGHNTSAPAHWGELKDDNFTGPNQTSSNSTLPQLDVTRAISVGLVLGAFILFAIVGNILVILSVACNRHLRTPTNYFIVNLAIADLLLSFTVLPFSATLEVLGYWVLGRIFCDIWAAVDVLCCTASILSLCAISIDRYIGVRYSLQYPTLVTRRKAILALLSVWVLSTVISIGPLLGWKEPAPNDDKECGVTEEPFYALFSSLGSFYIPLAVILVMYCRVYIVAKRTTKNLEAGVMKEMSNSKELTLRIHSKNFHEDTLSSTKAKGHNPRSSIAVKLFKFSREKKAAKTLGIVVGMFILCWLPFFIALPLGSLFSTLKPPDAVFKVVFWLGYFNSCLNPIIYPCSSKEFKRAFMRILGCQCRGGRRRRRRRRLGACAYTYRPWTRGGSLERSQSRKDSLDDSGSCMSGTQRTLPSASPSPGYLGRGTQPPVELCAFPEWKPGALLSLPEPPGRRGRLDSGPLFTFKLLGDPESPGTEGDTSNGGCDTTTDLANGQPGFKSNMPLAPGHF
Procedure, shortened: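 Agonist dose–response curves were run on isolated tissue: rabbit urethra for α1A, rat spleen for α1B, and rat aorta for α1D.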

[4] = biological target: T3, Alpha-2A adrenergic receptor (Homo sapiens, UniProt P08913); assay: In vitro binding affinity towards alpha-2A adrenergic receptor of human clone in radioligand binding assay
T3 sequence (P08913 whole entry): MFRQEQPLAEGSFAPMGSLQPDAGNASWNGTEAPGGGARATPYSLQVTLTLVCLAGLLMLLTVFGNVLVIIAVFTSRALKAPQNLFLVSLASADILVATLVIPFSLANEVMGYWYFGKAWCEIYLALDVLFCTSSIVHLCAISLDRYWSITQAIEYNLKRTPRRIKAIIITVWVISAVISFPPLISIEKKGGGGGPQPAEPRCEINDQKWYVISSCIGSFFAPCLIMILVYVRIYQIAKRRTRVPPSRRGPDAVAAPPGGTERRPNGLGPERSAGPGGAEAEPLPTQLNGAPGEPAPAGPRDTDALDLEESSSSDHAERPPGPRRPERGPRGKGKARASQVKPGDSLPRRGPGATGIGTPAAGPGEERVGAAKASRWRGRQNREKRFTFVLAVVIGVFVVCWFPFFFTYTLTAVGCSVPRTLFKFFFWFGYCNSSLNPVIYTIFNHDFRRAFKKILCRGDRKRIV

[5] = biological target: T4, Alpha-1D adrenergic receptor (Rattus norvegicus, UniProt P23944); assay: In vitro binding affinity towards alpha-1D adrenergic receptor of rat clone in radioligand binding assay
T4 sequence (P23944 whole entry): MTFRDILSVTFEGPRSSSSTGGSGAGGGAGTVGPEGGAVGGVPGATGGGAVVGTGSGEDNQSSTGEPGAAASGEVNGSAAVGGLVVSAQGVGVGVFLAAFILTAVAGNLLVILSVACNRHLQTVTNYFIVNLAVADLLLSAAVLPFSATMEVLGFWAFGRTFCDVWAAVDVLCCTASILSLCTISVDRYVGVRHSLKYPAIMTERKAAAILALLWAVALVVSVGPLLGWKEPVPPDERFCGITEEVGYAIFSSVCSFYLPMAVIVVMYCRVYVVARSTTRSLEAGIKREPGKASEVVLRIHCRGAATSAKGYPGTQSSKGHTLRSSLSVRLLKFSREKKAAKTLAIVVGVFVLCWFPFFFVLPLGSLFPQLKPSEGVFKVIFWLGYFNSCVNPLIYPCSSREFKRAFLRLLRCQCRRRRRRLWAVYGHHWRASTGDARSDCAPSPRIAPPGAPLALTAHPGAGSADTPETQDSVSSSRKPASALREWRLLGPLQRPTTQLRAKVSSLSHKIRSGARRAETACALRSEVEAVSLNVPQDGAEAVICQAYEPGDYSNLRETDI
Procedure, shortened: (§1)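 Radioligand binding at α1 subtypes: α1A from rat submaxillary gland, α1B hamster clone, α1D rat clone. Run essentially per an earlier method.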

Canis familiaris = assay: Uroselectivity was determined by measuring effective dose required for 5 mmHg increase of intraurethral pressure (IUP) in vivo in dog; assay type: functional, Canis lupus familiaris
Procedure, shortened: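 Dog model recording intraurethral pressure (IUP) and mean arterial pressure (MAP) simultaneously. Increasing iv doses given, maximal effect of each dose taken. Doses giving a 5 mmHg rise in IUP (ED Δ5) or 20 mmHg rise in MAP (ED Δ20) were calculated, in nmol/kg ± SEM, n ≥ 4 (2 or 3 where footnoted).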

[6] = biological target: T5, Alpha-1B adrenergic receptor (Mesocricetus auratus, UniProt P18841); assay: In vitro binding affinity towards alpha-1B adrenergic receptor of hamster clone in radioligand binding assay; assay type: single protein; procedure, shortened: as §1
T5 sequence (P18841 whole entry): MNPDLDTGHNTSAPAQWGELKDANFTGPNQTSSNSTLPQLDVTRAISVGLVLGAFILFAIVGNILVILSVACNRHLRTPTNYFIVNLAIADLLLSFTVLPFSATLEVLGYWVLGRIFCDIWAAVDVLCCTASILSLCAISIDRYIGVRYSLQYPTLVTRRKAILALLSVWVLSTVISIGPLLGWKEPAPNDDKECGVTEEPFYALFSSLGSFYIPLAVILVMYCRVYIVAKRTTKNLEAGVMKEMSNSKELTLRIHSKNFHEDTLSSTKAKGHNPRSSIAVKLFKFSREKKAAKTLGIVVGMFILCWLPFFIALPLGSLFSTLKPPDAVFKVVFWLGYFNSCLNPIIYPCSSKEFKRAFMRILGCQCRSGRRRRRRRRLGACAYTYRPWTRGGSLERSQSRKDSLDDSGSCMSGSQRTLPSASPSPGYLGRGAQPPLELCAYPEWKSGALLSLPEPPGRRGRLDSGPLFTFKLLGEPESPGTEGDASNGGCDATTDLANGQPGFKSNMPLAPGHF

Row | SMILES | Ki [1] | Selectivity [2] | pD2 [3] | Ki [4] | Ki [5] | ED delta5 (Canis familiaris) | Ki [6]
1 | COc1ccc(OC)c(C(O)CN)c1 (stereo not given) [DESGLYMIDODRINE] | 1860 nM | 3 | 4.07 | 1450 nM | 1660 nM | 205 nM/kg | –
2 | O=S(=O)(CC(F)(F)F)Nc1cccc2c1CCCC2c1c[nH]cn1 (single isomer, unassigned; (+)) | > 10000 nM | > 80 | – | 955 nM | > 10000 nM | 156 nM/kg | > 10000 nM
3 | CC(N)C(O)c1ccccc1 (stereo not given) [PHENYLPROPANOLAMINE] | 263 nM | 1 | 3.55 | 275 nM | 8510 nM | 1100 nM/kg | 9550 nM
4 | O=C(Nc1cccc2c1CCCC2c1c[nH]cn1)C(F)(F)F (stereo not given) | 661 nM | 60 | 5.47 | 309 nM | – | 188 nM/kg | > 10000 nM
5 | CN(c1cccc2c1CCCC2c1c[nH]cn1)S(C)(=O)=O (stereo not given) | 912 nM | > 50 | 5.65 | 85.1 nM | – | – | > 10000 nM

From ChEMBL document CHEMBL1148329, “Synthesis and structure-activity studies on N-[5-(1H-imidazol-4-yl)-5,6,7,8-tetrahydro-1-naphthalenyl]methanesulfonamide, an imidazole-containing alpha(1A)-adrenoceptor agonist” (J Med Chem, 2004)
